“And” between values parts separate entries of the source, which are not always exact repeats. Identical values can stand only once.
Assays:
Mus musculus [1] = test: Tested for number of animal surviving at least 50 days out of 5 animal treated at dose of 15 mg/kg; type: functional
Procedure, shortened: (§1)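 Female CD-1 mice, Sarcoma 180 ascites, 0.1 mL of 10^7 cells/mL given ip. Drug in 0.9% NaCl, 5% ethanol, Tween 80, serially diluted with saline. Dosed ip at 0.5 mL daily for 6 days from 24 h post-implant; daily dose based on starting mean weight. T/C is the mean survival of treated mice dying before 50 days vs controls. Survivors are those alive ≥50 days out of those treated.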

[2] = Tested for inhibition of growth of sarcoma 180 cells in culture; type: functional, cell-based; details: Mus musculus
Procedure, shortened: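 Sarcoma 180 cells in suspension in Fischer's medium with 10% horse serum and penicillin/streptomycin, seeded at 10^4 cells/mL. Drug added from 10× stocks in 10% Me2SO/PBS, final 1–100 μM. Control cultures contained 1% Me2SO. Triplicate Coulter counts at 24, 48 and 72 h. IC50 read from a plot of inhibition of cell-number increase at 72 h versus concentration.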

Mus musculus [3] = test: Tested for mean survival time treated animal not surviving 50 days as a percentage at dose of 2.5 mg/kg; type: functional; procedure, shortened: as §1
Mus musculus [4] = test: Tested for mean survival time treated animal not surviving 50 days as a percentage at dose of 10 mg/kg; type: functional; procedure, shortened: as §1
Mus musculus [5] = test: Tested for number of animal surviving at least 50 days out of 5 animal treated at dose of 2.5 mg/kg; type: functional; procedure, shortened: as §1
Mus musculus [6] = test: Tested for change in body weight from onset to termination at dose of 5 mg/kg; type: functional
Procedure, shortened: (§2)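 Female CD-1 mice inoculated ip with 0.1 mL of 10^7 Sarcoma 180 ascites cells/mL. Drug in 0.9% NaCl with 5% ethanol and Tween 80, serially diluted in saline, given ip once daily for 6 days starting 24 h after implantation. Dose based on mean starting weight. Controls received saline. Weight change recorded from day 0 to day 7, as % change.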

Mus musculus [7] = test: Tested for change in body weight from onset to termination at dose of 1.25 mg/kg; type: functional; procedure, shortened: as §2
Mus musculus [8] = test: Tested for number of animal surviving at least 50 days out of 10 animal treated at dose of 10 mg/kg; type: functional; procedure, shortened: as §1
Mus musculus [9] = test: Tested for mean survival time treated animal not surviving 50 days as a percentage at dose of 1.25 mg/kg; type: functional; procedure, shortened: as §1
Mus musculus [10] = test: Tested for change in body weight from onset to termination at dose of 15 mg/kg; type: functional; procedure, shortened: as §2
Mus musculus [11] = test: Tested for number of animal surviving at least 50 days out of 5 animal treated at dose of 1.25 mg/kg; type: functional; procedure, shortened: as §1
Mus musculus [12] = test: Tested for change in body weight from onset to termination at dose of 20 mg/kg; type: functional; procedure, shortened: as §2
Mus musculus [13] = test: Tested for number of animal surviving at least 50 days out of 10 animal treated at dose of 20 mg/kg; type: functional; procedure, shortened: as §1
Mus musculus [14] = test: Tested for change in body weight from onset to termination at dose of 10 mg/kg; type: functional; procedure, shortened: as §2
Mus musculus [15] = test: Tested for mean survival time treated animal not surviving 50 days as a percentage at dose of 20 mg/kg; type: functional; procedure, shortened: as §1
Mus musculus [16] = test: Tested for number of animal surviving at least 50 days out of 10 animal treated at dose of 5 mg/kg; type: functional; procedure, shortened: as §1
Mus musculus [17] = test: Tested for mean survival time treated animal not surviving 50 days as a percentage at dose of 5 mg/kg; type: functional; procedure, shortened: as §1
Mus musculus [18] = test: Tested for mean survival time treated animal not surviving 50 days as a percentage at dose of 15 mg/kg; type: functional; procedure, shortened: as §1
Mus musculus [19] = test: Tested for change in body weight from onset to termination at dose of 2.5 mg/kg; type: functional; procedure, shortened: as §2
Mus musculus [20] = test: Tested for mean survival time treated animal not surviving 50 days as a percentage at dose of 30 mg/kg; type: functional; procedure, shortened: as §1
Mus musculus [21] = test: Tested for change in body weight from onset to termination at dose of 30 mg/kg; type: functional; procedure, shortened: as §2
Mus musculus [22] = test: Tested for number of animal surviving at least 50 days out of 5 animal treated at dose of 30 mg/kg; type: functional; procedure, shortened: as §1
Mus musculus [23] = test: Tested for number of animal surviving at least 50 days out of 5 animal treated at dose of 10 mg/kg; type: functional; procedure, shortened: as §1
Mus musculus [24] = test: Tested for number of animal surviving at least 50 days out of 5 animal treated at dose of 20 mg/kg; type: functional; procedure, shortened: as §1
Mus musculus [25] = test: Tested for mean survival time of Mice bearing Ehrlich carcinoma not surviving 50 days as a percentage at dose of 10 mg/kg; type: functional
Procedure, shortened: (§3)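 Female CD-1 mice, Ehrlich ascites carcinoma, 0.1 mL of 10^7 cells/mL given ip. Drug in 0.9% NaCl with 5% ethanol and trace Tween 80, serially diluted with saline. Dosed ip at 0.5 mL once daily for 6 days from 24 h post-implant; saline controls. T/C is the mean survival of treated mice dying before 50 days as % of controls. Survivors are those alive ≥50 days.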

Mus musculus [26] = test: Tested for number of animal surviving at least 50 days out of 10 animal treated at dose of mg/kg; type: functional; procedure, shortened: as §1
Mus musculus [27] = test: Tested for mean survival time of Mice bearing […] 755 not surviving 50 days as a percentage at dose of 10 mg/kg; type: functional
Procedure, shortened: (§4)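 Female AKD2F1 mice, adenocarcinoma 755, 0.1 mL of 10^7 cells/mL given ip. Vehicle 0.9% NaCl/5% ethanol/Tween 80, serially diluted with saline. Dosed ip at 0.5 mL once daily for 6 consecutive days starting 24 h post-implant; saline controls. T/C is the mean survival of non-50-day survivors as % of controls. Survivors are those alive ≥50 days.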

Mus musculus [28] = test: Tested for change in body weight of Mice bearing […] 755 from onset to termination at dose of 10 mg/kg; type: functional
Procedure, shortened: (§5)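 Adenocarcinoma 755 implanted ip (0.1 mL of 10^7 cells/mL) in female AKD2F1 mice. Daily ip dosing for 6 days beginning 24 h after implantation, vehicle 0.9% NaCl/5% ethanol/Tween 80, lower doses by saline dilution. Control mice received saline. Weight difference between day 0 and day 7 taken as % change and used as a toxicity measure.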

Mus musculus [29] = test: Tested for mean survival time of Mice bearing Ehrlich carcinoma not surviving 50 days as a percentage at dose of 20 mg/kg; type: functional; procedure, shortened: as §3
Mus musculus [30] = test: Tested for change in body weight of Mice bearing Ehrlich carcinoma from onset to termination at dose of 5 mg/kg; type: functional
Procedure, shortened: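 Female CD-1 mice given ip implants of Ehrlich carcinoma (0.1 mL of 10^7 cells/mL). Drug in saline containing 5% ethanol and Tween 80, injected ip once daily for 6 consecutive days from 24 h post-implant. Controls received 0.9% NaCl. % body weight change measured between tumor implantation (day 0) and day 7.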

Mus musculus [31] = test: Tested for Mice bearing […] 755 surviving at least 50 days out of 5 animal treated at dose of 20 mg/kg; type: functional; procedure, shortened: as §4
Mus musculus [32] = test: Tested for Mice bearing Ehrlich carcinoma surviving at least 50 days out of 10 animal treated at dose of 5 mg/kg; type: functional; procedure, shortened: as §3
Mus musculus [33] = test: Tested for Mice bearing […] 755 surviving at least 50 days out of 5 animal treated at dose of 10 mg/kg; type: functional; procedure, shortened: as §4
Mus musculus [34] = test: Tested for change in body weight of Mice bearing […] 755 from onset to termination at dose of 5 mg/kg; type: functional; procedure, shortened: as §5
Mus musculus [35] = test: Tested for change in body weight of Mice bearing […] 755 from onset to termination at dose of 20 mg/kg; type: functional; procedure, shortened: as §5
Mus musculus [36] = test: Tested for Mice bearing Ehrlich carcinoma surviving at least 50 days out of 10 animal treated at dose of 20 mg/kg; type: functional; procedure, shortened: as §3
Mus musculus [37] = test: Tested for Mice bearing […] 755 surviving at least 50 days out of 5 animal treated at dose of 5 mg/kg; type: functional; procedure, shortened: as §4
Mus musculus [38] = test: Tested for mean survival time of Mice bearing […] 755 not surviving 50 days as a percentage at dose of 5 mg/kg; type: functional; procedure, shortened: as §4
Mus musculus [39] = test: Tested for mean survival time of Mice bearing Ehrlich carcinoma not surviving 50 days as a percentage at dose of 5 mg/kg; type: functional; procedure, shortened: as §3
Mus musculus [40] = test: Tested for mean survival time of Mice bearing […] 755 not surviving 50 days as a percentage at dose of 20 mg/kg; type: functional; procedure, shortened: as §4

O=Cc1c(C=O)c(O)c2ccccc2c1O
Survivors (Mus musculus [1]): 1 | IC50 [2]: 66 µM | Mean survival time, treated vs control (T/C) (Mus musculus [3]): 81% | Activity (Mus musculus [4]): 90% | Survivors (Mus musculus [5]): 0 | Activity (Mus musculus [6]): 14% | Activity (Mus musculus [7]): 16% | Survivors (Mus musculus [8]): 0 | Activity (Mus musculus [9]): 81% | Activity (Mus musculus [10]): 0% | Survivors (Mus musculus [11]): 0 | Activity (Mus musculus [12]): 1% | Survivors (Mus musculus [13]): 0 | Activity (Mus musculus [14]): 17% | Activity (Mus musculus [15]): 76% | Survivors (Mus musculus [16]): 0 | Activity (Mus musculus [17]): 93% | Activity (Mus musculus [18]): 64% | Activity (Mus musculus [19]): 14%

Cc1c(C)c(O)c(C=O)c(C)c1O
Activity (Mus musculus [20]): 89% | IC50 [2]: 27 µM | Activity (Mus musculus [4]): 94% | Activity (Mus musculus [21]): 17% | Survivors (Mus musculus [22]): 0 | Activity (Mus musculus [12]): 25% | Survivors (Mus musculus [23]): 0 | Activity (Mus musculus [14]): 25% | Activity (Mus musculus [15]): 84% | Survivors (Mus musculus [24]): 0

CC(=O)Oc1c(C)c(C)c(OC(C)=O)c2c1C(OC(C)=O)OC2OC(C)=O (centres undefined)
Activity (Mus musculus [25]): 195% | Survivors (Mus musculus [26]): 0 | IC50 [2]: < 25 µM | Activity (Mus musculus [27]): 16% | Activity (Mus musculus [4]): 149% | Activity (Mus musculus [28]): -15% | Activity (Mus musculus [6]): 5% | Activity (Mus musculus [29]): 222% | Activity (Mus musculus [30]): 4% | Survivors (Mus musculus [13]): 0 | Activity (Mus musculus [14]; 10 mg/kg): -6% and -4% | Survivors (Mus musculus [31]): 1 | Survivors (Mus musculus [32]): 2 | Activity (Mus musculus [15]): 109% | Survivors (Mus musculus [33]): 4 | Activity (Mus musculus [34]): -7% | Activity (Mus musculus [35]): -14% | Survivors (Mus musculus [16]): 0 | Survivors (Mus musculus [36]): 3 | Survivors (Mus musculus [37]): 3 | Activity (Mus musculus [17]): 109% | Activity (Mus musculus [38]): 59% | Activity (Mus musculus [39]): 168% | Activity (Mus musculus [40]): 38%

Cc1c(C)c(O)c(C)c(C)c1O [DUROHYDROQUINONE]
IC50 [2]: 12 µM

Source: ChEMBL document CHEMBL1121449, “Synthesis and antineoplastic activity of hydroquinone dialdehydes” (J Med Chem, 1980)
